25 compounds from ChEMBL document CHEMBL3233000, “Cytotoxic ent-kaurane diterpenoids from Isodon wikstroemioides” (J Nat Prod, 2014) can be followed below.

SMILES strings stand for the structures.

Common to all, as to format: functional, cell-based
The subject of one test is MCF7. Briefly: Cytotoxicity against human MCF7 cells assessed as growth inhibition after 48 hrs by MTS assay. To be noted: MCF7, 48 h. The method in brief: (§1)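 Cell lines from ATCC, grown in RPMI-1640 or DMEM with 10% FBS at 37 °C, 5% CO2. Cells seeded, incubated 12 h at 37 °C, then screened at 40 μM for 48 h with MTS read-out. Where growth inhibition reached 50%, retested at 0.064, 0.32, 1.6, 8 and 40 μM in triplicate. Cisplatin and paclitaxel were positive controls. IC50 by Reed and Muench method.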

A further test concerns SMMC-7721. In words: Cytotoxicity against human SMMC7721 cells assessed as growth inhibition after 48 hrs by MTS assay. The following applies: SMMC-7721, 48 h. The method in brief: as §1
(In general: Tetrazolium assays rely on reduction of a dye to a coloured formazan, in cell work by metabolically active cells.)

For another test, the system named is SW480. In words: Cytotoxicity against human SW480 cells assessed as growth inhibition after 48 hrs by MTS assay. The following applies: SW480, 48 h. The procedure, abridged: as §1
A further test concerns A549. In words: Cytotoxicity against human A549 cells assessed as growth inhibition after 48 hrs by MTS assay. To be noted: A549, 48 h. The method in brief: as §1
Another test deals with RAW264.7. In words: Inhibition of nitric oxide production in LPS-stimulated mouse RAW264.7 cells after 18 hrs by griess reagent based plate reader analysis. To be noted: RAW264.7, 18 h. The method in brief: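 RAW264.7 macrophages seeded at 2 × 10^5 cells/well. Treated with serial dilutions (top concentration 25 μM), then stimulated with LPS 1 μg/mL for 18 h. Supernatant NO measured with Griess reagents, absorbance 550 nm. MG-132 was the positive control. Viability was checked in parallel by MTT (595 nm) to exclude cytotoxic interference.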

In the next test the test system is HL-60. In words: Cytotoxicity against human HL60 cells assessed as growth inhibition after 48 hrs by MTS assay. To be noted: HL-60, 48 h. The method in brief: as §1

What is called IC50 is the concentration needed to halve the response being measured.

In the case of `C=C1C(=O)[C@]23[C@H](O)[C@H]1[C@@H](O)C[C@H]2[C@]1(C)CCC[C@](C)(CO)[C@H]1C[C@H]3OC(C)=O`, the IC50 in the test on MCF7 was greater than 10 µM; in the test on SMMC-7721, greater than 10 µM; in the test with SW480, 6.9 µM; with A549 it was greater than 10 µM; in the test on RAW264.7, 16.8 µM; in the test with HL-60, greater than 10 µM.

On to `C=C1C(=O)[C@@]23[C@H](O)C[C@@H]4[C@@](C)(CO)CCC[C@@]4(C)[C@@H]2C[C@H](O)[C@@H]1[C@H]3OC(C)=O`, for which the IC50 in the test with MCF7 is greater than 10 µM; with SMMC-7721, greater than 10 µM; with SW480, 8.6 µM; with A549, greater than 10 µM; in the test on RAW264.7, 16.5 µM; with HL-60 it was greater than 10 µM.

With `C=C1C(=O)[C@]23[C@H](O)[C@H]1[C@@H](O)C[C@H]2[C@]1(C)CCC[C@](C)(COC(C)=O)[C@H]1C[C@H]3OC(C)=O`, the IC50 in the test with MCF7 turned out to be 1.6 µM; in the test with SMMC-7721, 3.5 µM; in the test on SW480, 0.9 µM; in the test with A549, 2.7 µM; in the test with RAW264.7, 5 µM; in the test on HL-60 it was 2.9 µM.

Consider `C=C1C(=O)[C@]23C[C@H]1[C@@H](O)C[C@H]2[C@]1(C)CCC[C@](C)(CO)[C@H]1C[C@H]3O`, for which the IC50 with MCF7 was found to be 4.9 µM; in the test with SMMC-7721 it was 4 µM; in the test on SW480 it was 1.4 µM; in the test with A549 it was 4.4 µM; in the test on RAW264.7, 3.5 µM; in the test on HL-60, 3.6 µM.

With `C=C1[C@H]2[C@@H](O)[C@@]3([C@H](O)C[C@@H]4[C@@](C)(CO)CCC[C@@]4(C)[C@@H]3C[C@@H]2O)[C@@H]1O`, the half-maximal inhibitory concentration (IC50) in the test on MCF7, in the test on SMMC-7721, in the test with SW480, in the test on A549 and with HL-60 was greater than 10 µM each time.

Regarding `C=C1C(=O)[C@@]23[C@H](O)C[C@@H]4C(C)(C)[C@H](O)CC[C@@]4(C)[C@@H]2[C@@H](O)[C@H](O)[C@@H]1[C@H]3O`, the IC50 in the test on MCF7, in the test on SMMC-7721, with SW480, in the test on A549 and in the test on HL-60 was greater than 10 µM each time.

In the case of `C=C1C(=O)[C@@]23[C@H](O)C[C@@H]4[C@@](C)(CO)[C@H](O)CC[C@@]4(C)[C@@H]2C[C@H](O)[C@@H]1[C@H]3O`, the IC50 with MCF7, in the test with SMMC-7721, with SW480, in the test with A549 and in the test on HL-60 was greater than 10 µM in each case.

As for `C=C1[C@@H]2CC[C@H]3[C@]4(C)CCC(=O)[C@](C)(CO)[C@H]4CC[C@]3(C2)[C@@H]1O`, the IC50 in the test on MCF7, in the test with SMMC-7721, in the test with SW480, in the test with A549 and in the test on HL-60 was greater than 10 µM each time.

For the compound `C=C1C(=O)[C@@]23CC[C@@H]4[C@@](C)(CO)[C@H](O)CC[C@@]4(C)[C@@H]2C[C@H](O)[C@@H]1C3`, the IC50 with MCF7 was found to be 4.8 µM; with SMMC-7721 it was 4.1 µM; with SW480, 2.7 µM; in the test on A549, 3.7 µM; in the test on RAW264.7, 4.7 µM; in the test on HL-60, 4.1 µM.

For the compound `C=C1C(=O)[C@@]23C[C@H](O)[C@@H]4C(C)(C)CCC[C@@]4(C)[C@@H]2[C@@H](O)C[C@@H]1[C@H]3O`, the IC50 is 3.7 µM with MCF7; 5.1 µM in the test on SMMC-7721; 2.3 µM in the test on SW480; 5.1 µM in the test with A549; 2.5 µM in the test on RAW264.7; 4.8 µM with HL-60.

For `C=C1C(=O)[C@@]23CC(=O)[C@@H]4C(C)(C)CCC[C@@]4(C)[C@@H]2[C@@H](O)C[C@@H]1[C@H]3O`, the IC50 amounted to 1.6 µM with MCF7; 0.8 µM in the test on SMMC-7721; 1 µM with SW480; 1 µM in the test with A549; 1.1 µM in the test with RAW264.7; 3.1 µM in the test on HL-60.

For `C=C1C(=O)[C@@]23CC[C@H]4[C@@](C)(CCC[C@]4(C)C=O)[C@@H]2C[C@H](O)[C@@H]1[C@H]3O`, the IC50 in the test on MCF7 is 1.7 µM; with SMMC-7721 it was 1.4 µM; with SW480 it was 1 µM; in the test on A549, 0.9 µM; with RAW264.7 it was 1.9 µM; in the test on HL-60, 3.2 µM.

Take `C=C1[C@H]2C[C@@]3(CC[C@@H]4[C@@](C)(CO)CCC[C@@]4(C)[C@@H]3C[C@@H]2O)[C@@H]1O`: the IC50 is greater than 10 µM in the test on MCF7; greater than 10 µM with SMMC-7721; greater than 10 µM with SW480; greater than 10 µM with A549; 23.9 µM with RAW264.7; greater than 10 µM in the test with HL-60.

`C=C1C(=O)[C@@]23[C@H](O)C[C@@H]4[C@@](C)(CO)CCC[C@@]4(CO)[C@@H]2C[C@H](O)[C@@H]1[C@H]3O`: the IC50 in the test on MCF7, in the test with SMMC-7721, in the test on SW480, in the test on A549 and in the test on HL-60 was greater than 10 µM throughout.

As to `C=C1C(=O)[C@@]23CC[C@@H]4[C@@](C)(CO)CCC[C@@]4(C=O)[C@@H]2CC[C@@H]1[C@H]3O`, the IC50 in the test with MCF7 was greater than 10 µM; in the test on SMMC-7721 it was greater than 10 µM; in the test with SW480, greater than 10 µM; in the test on A549 it was greater than 10 µM; in the test on RAW264.7, 9.9 µM; in the test with HL-60, greater than 10 µM.

On to `C=C1C(=O)[C@]23[C@H](O)[C@H]1[C@@H](O)[C@H](O)[C@H]2[C@]1(C)CCCC(C)(C)[C@H]1C[C@H]3OC(C)=O`, for which the IC50 in the test with MCF7 was greater than 10 µM; in the test with SMMC-7721, 5.8 µM; with SW480, 4.7 µM; in the test with A549, greater than 10 µM; in the test on RAW264.7 it was 7.2 µM; in the test with HL-60, 8.8 µM.

As for `C=C1C(=O)[C@@]23CC[C@@H]4[C@@](C)(CO)CCC[C@@]4(C)[C@@H]2C[C@H](O)[C@@H]1[C@H]3O`, the IC50 in the test with MCF7 was greater than 10 µM; in the test on SMMC-7721, 4 µM; in the test with SW480, 4 µM; in the test with A549, greater than 10 µM; in the test with RAW264.7 it was 4.8 µM; with HL-60, 8.8 µM.

For `C=C1C(=O)[C@@]23[C@H](O)C[C@@H]4[C@@](C)(CO)[C@@H](O)CC[C@@]4(C)[C@@H]2CC(=O)[C@@H]1[C@H]3O`, the IC50 in the test with MCF7, with SMMC-7721, in the test on SW480, in the test on A549 and in the test on HL-60 was greater than 10 µM in each case.

As to `C=C1[C@@H]2C[C@H](OC(C)=O)[C@H]3[C@]4(C)[C@@H](OC(C)=O)C[C@H](O)C(C)(C)[C@H]4C(=O)[C@H](OC(C)=O)[C@]3(C2)[C@@H]1O` [ADENANTHIN J], the IC50 in the test on MCF7, in the test with SMMC-7721, in the test with SW480, with A549 and in the test with HL-60 was greater than 10 µM in each case.

In the case of `C=C1[C@@H]2C[C@H](OC(C)=O)[C@H]3[C@]4(C)[C@@H](OC(C)=O)C[C@H](O)C(C)(C)[C@H]4C(=O)[C@H](O)[C@]3(C2)[C@@H]1OC(C)=O` [ADENANTHIN K], the IC50 in the test on MCF7, with SMMC-7721, with SW480, in the test with A549 and in the test on HL-60 was greater than 10 µM in each case.

On to `C=C1[C@H]2[C@@H](O)[C@@]3([C@H](O)C[C@@H]4[C@@](C)(CO)CCC[C@@]4(C)[C@@H]3C[C@@H]2O)[C@@H]1OC(C)=O` [ALBOPILOSIN B], for which the IC50 with MCF7, in the test with SMMC-7721, in the test with SW480, in the test on A549 and in the test with HL-60 was greater than 10 µM in each case.

As to `C=C1[C@@H]2C[C@H](OC(C)=O)[C@H]3[C@]4(C)[C@@H](OC(C)=O)C[C@H](O)C(C)(C)[C@H]4C(=O)[C@H](O)[C@]3(C2)[C@@H]1O` [NERVONIN E], the IC50 in the test with MCF7, in the test on SMMC-7721, with SW480, with A549 and in the test with HL-60 was greater than 10 µM throughout.

Consider `C=C1[C@@H]2C[C@H](O)[C@H]3[C@]4(C)[C@@H](OC(C)=O)C[C@H](O)C(C)(C)[C@H]4[C@@H](OC(C)=O)[C@H](OC(C)=O)[C@]3(C2)[C@@H]1O` [NERVONIN G], for which the IC50 with MCF7, in the test with SMMC-7721, in the test with SW480, with A549 and in the test with HL-60 was greater than 10 µM throughout.

As for `CC(=O)O[C@H]1C(=O)[C@@]2(C)[C@H]([C@H](OC(=O)c3ccccc3)[C@]3(O)C[C@H](OC(=O)[C@H](O)[C@@H](NC(=O)c4ccccc4)c4ccccc4)C(C)=C1C3(C)C)[C@]1(OC(C)=O)CO[C@@H]1C[C@@H]2O` [PACLITAXEL], the IC50 in the test with MCF7, in the test with SMMC-7721, in the test with SW480, with A549 and in the test on HL-60 was less than 0.008 µM in each case.

Turning to `C=C1C(=O)[C@@]23[C@H](O)C[C@@H]4[C@@](C)(CO)CCC[C@@]4(C)[C@@H]2[C@@H](O)C[C@@H]1[C@H]3O` [RABDOKUNMIN D], the IC50 in the test on MCF7, in the test on SMMC-7721, in the test on SW480, with A549 and with HL-60 was greater than 10 µM each time.
